# From ChEMBL document CHEMBL4765395, “Design, diversity-oriented synthesis and biological evaluation of novel heterocycle derivatives as non-nucleoside HBV capsid protein inhibitors” (Eur J Med Chem, 2020)
# Active and inactive are the calls of the source. The rule behind the calls is not given here.
# What was measured:
# Hepatitis B virus [1] = assay: Antiviral activity against HBV infected in human HepG2.2.15 cells assessed as […] at 100 uM incubated for 4 days prior to compound washout followed by compound addition and measured after 4 days by fluorogenic probe based RT-qPCR analysis relative to control; format: functional; conditions: for inhibition at 100 µM: HepG2.2.15, 192 h, time 8 day; for inhibition: time 8.0 day
# HepG2 2.2.15 [2] = assay: Cytotoxicity against human HepG2.2.15 cells assessed as reduction in cell viability at 100 uM incubated for 4 days prior to compound washout followed by compound addition and measured after 4 days by CCK8 assay relative to control; format: cell-based; conditions: hepg2 2.2.15, 192 h, time 8 day
# Outline: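 Three wells of 4000 HepG2.2.15 cells per well received a single 100 µM concentration for 8 days, with medium replaced on day 4. CCK-8 (10%) was added 0.5 h before the end, and OD was read at 450 and 630 nm. Percent cell death was calculated against untreated cells.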
# HepG2 2.2.15 [3] = assay: Cytotoxicity against human HepG2.2.15 cells assessed as reduction in cell viability at 20 uM incubated for 4 days prior to compound washout followed by compound addition and measured after 4 days by CCK8 assay relative to control; format: cell-based; conditions: hepg2 2.2.15, 192 h, time 8 day
# Hepatitis B virus [4] = assay: Antiviral activity against HBV infected in human HepG2.2.15 cells assessed as reduction in intracellular viral DNA level at 20 uM incubated for 4 days prior to compound washout followed by compound addition and measured after 4 days by fluorogenic probe based RT-qPCR analysis relative to control; format: functional; conditions: for inhibition: time 8.0 day
# Hepatitis B virus [5] = assay: Antiviral activity against HBV infected in human HepG2.2.15 cells assessed as reduction in intracellular viral DNA level at 50 uM incubated for 4 days prior to compound washout followed by compound addition and measured after 4 days by fluorogenic probe based RT-qPCR analysis relative to control; format: functional; conditions: for inhibition at 50 µM: HepG2.2.15, 192 h, time 8 day
# HepG2 2.2.15 [6] = assay: Cytotoxicity against human HepG2.2.15 cells assessed as reduction in cell viability at 50 uM incubated for 4 days prior to compound washout followed by compound addition and measured after 4 days by CCK8 assay relative to control; format: cell-based; conditions: hepg2 2.2.15, 192 h, time 8 day
structure (smiles),measurement,setting,value
O=C(NCc1ccc(F)cc1Cl)c1cn(-c2nccs2)nc1NCc1ccccc1,inhibition at 100 µM,Hepatitis B virus [1],41.6%
same,Activity,HepG2 2.2.15 [2],29.2%
CCOC(=O)c1cn(-c2cccc(F)c2)nc1NC,inhibition,Hepatitis B virus [1],inactive
same,Activity,HepG2 2.2.15 [2],5.7%
CC(C)Cc1nc(NC(=O)c2cccs2)sc1C(=O)NCc1ccc(F)cc1,Activity,HepG2 2.2.15 [3],15.2%
same,inhibition,Hepatitis B virus [4],inactive
O=C(NCc1ccc(F)cc1F)c1cn(-c2nccs2)nc1NCc1ccccc1,inhibition at 100 µM,Hepatitis B virus [1],32.9%
same,Activity,HepG2 2.2.15 [2],16.9%
O=C(NC1CC1)c1cn(-c2cccc(F)c2)nc1NCc1ccccc1,inhibition at 100 µM,Hepatitis B virus [1],38.8%
same,Activity,HepG2 2.2.15 [2],40.8%
CC(C)Cc1nc(NS(=O)(=O)c2ccc(F)cc2)sc1C(=O)NCc1ccc(F)cc1,Activity,HepG2 2.2.15 [3],17.5%
same,inhibition,Hepatitis B virus [4],inactive
CC(C)Cc1nc(-c2cccs2)sc1C(=O)NCc1ccc(F)cc1,Activity,HepG2 2.2.15 [3],17.8%
same,inhibition,Hepatitis B virus [4],inactive
COC(=O)c1nc(-c2ccccc2OC)cnc1NC(=O)c1ccccc1,inhibition,Hepatitis B virus [5]; time 8.0 day,inactive
same,Activity,HepG2 2.2.15 [6],5.7%
CCOC(=O)c1cn(-c2cccc(F)c2)nc1SC1CCCCC1,inhibition,Hepatitis B virus [1],inactive
same,Activity,HepG2 2.2.15 [2],18.1%
CCOC(=O)c1cn(-c2cccc(F)c2)nc1NCc1ccccc1,inhibition at 100 µM,Hepatitis B virus [1],14.6%
same,Activity,HepG2 2.2.15 [2],Non-Toxic
CCOC(=O)c1cnc(-c2cccc(F)c2)nc1CC(C)C,inhibition at 50 µM,Hepatitis B virus [5],46.3%
same,Activity,HepG2 2.2.15 [6],Non-Toxic
CC(C)Cc1nc(-c2cc3ccccc3s2)sc1C(=O)NCc1ccc(F)cc1,Activity,HepG2 2.2.15 [3],Non-Toxic
same,inhibition at 20 µM,"Hepatitis B virus [4]; HepG2.2.15, 192 h, time 8 day",21.1%
CCNc1nn(-c2cccc(F)c2)cc1C(=O)OCC,inhibition at 100 µM,Hepatitis B virus [1],39.9%
same,Activity,HepG2 2.2.15 [2],10.9%
CCOC(=O)c1cnc(-c2ccccc2)nc1CC(C)C,inhibition at 50 µM,Hepatitis B virus [5],37.3%
same,Activity,HepG2 2.2.15 [6],Non-Toxic
